KCNK9 inh – human KCNK9 channel inhibition. Q9NPC2. HEK293 KCNK9, FluxOR thallium flux fluorescence; stronger effect = lower value. B-score at 10 µM. actives 1.2% (n = 310,000). AID 488922;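 active means ratio B-score over 3 SD below the library mean, with starting fluorescence within 5 SD of its mean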;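 further: negative B-score means less thallium flux so channel inhibition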
KCNQ1 block – human KCNQ1 channel inhibition; P51787; CHO-K1 KCNQ1, FluxOR thallium flux fluorescence; stronger effect = higher value; B-score at 10 µM; actives 1.3% (n = 310,000);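 active means compounds whose thallium flux B-score, printed positive for inhibition, exceeds three library SD while starting fluorescence stays within three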;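 further: channel opened by potassium depolarization with thallium stimulus after 20 min compound exposure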
Target sequence (P51787 whole entry, looked up): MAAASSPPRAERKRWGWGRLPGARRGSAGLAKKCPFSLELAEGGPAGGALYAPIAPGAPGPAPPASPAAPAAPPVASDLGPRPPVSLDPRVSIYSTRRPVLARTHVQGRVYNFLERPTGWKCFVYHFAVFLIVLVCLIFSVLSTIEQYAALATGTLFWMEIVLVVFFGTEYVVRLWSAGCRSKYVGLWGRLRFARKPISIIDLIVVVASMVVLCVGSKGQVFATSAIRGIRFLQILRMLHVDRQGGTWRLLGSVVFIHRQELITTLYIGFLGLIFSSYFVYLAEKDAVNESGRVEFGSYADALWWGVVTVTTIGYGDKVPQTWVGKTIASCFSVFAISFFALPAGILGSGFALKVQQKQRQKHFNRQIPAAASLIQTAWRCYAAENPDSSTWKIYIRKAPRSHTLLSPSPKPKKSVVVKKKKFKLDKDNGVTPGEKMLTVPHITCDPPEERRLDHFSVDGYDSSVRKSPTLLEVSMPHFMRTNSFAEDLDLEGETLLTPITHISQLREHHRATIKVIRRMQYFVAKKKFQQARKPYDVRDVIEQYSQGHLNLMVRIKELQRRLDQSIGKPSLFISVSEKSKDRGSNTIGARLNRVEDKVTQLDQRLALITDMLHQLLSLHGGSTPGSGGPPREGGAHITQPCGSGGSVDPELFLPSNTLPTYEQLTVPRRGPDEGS
Kir21 block – blocks the mouse Kir2.1 inward-rectifier potassium channel; P35561; HEK293-Kir2.1, FluxOR thallium flux fluorescence; stronger effect = lower value; B-score at 10 µM; actives 0.85% (n = 310,000); AID 1672;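 active means fluorescence ratio B-score at or below minus 3 SD of library scores, with starting-brightness B-score within 2 SD, cut at about -4.2 in these data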;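 further: channel flux triggered by added potassium and thallium sulfate stimulus; B-score of peak minus minimum fluorescence over baseline after thallium stimulus; more negative B-score means stronger Kir2.1 block with less thallium influx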
KCNQ1 pot – potentiates or activates the human KCNQ1 potassium channel | P51787 | CHO-K1 KCNQ1, thallium flux FluxOR fluorescence; stronger effect = higher value | B-score at 10 µM | actives 0.35% (n = 310,000) | AID 2648;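 active means fluorescence ratio B-score, a plate-corrected score, at least three library SD, with initial intensity B-score within 5 SD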
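assay system = KCNQ1-transfected CHO-K1 cells | medium = assay buffer with matched DMSO | probe or stimulus = depolarizing K+/Tl+ stimulus, K2SO4 and Tl2SO4 each 12.5 mM in 5x stock | dosing = single dose | incubation = dye 90 min, compound 20 min, room temperature | detection = kinetic FluxOR fluorescence, 10 s baseline plus 110 s post-stimulus | evaluation = ratio B score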
hERG protect – compounds protecting human hERG from proarrhythmic drug block. AID 1511. activation (rescue from dofetilide block), less the hit threshold, % at 10 µM. actives 0.51% (n = 310,000). Q12809. CHO-hERG, FluxOR thallium flux, dofetilide IC70 present;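 active means activation above the mean of controls blocked by dofetilide plus 5 SD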;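 further: thallium influx through hERG after potassium depolarization seen as dye fluorescence rise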
KCNK3 inh – human KCNK3 channel inhibition, primary screen. CHO-KCNK3 thallium flux, FluxOR fluorescence; stronger effect = lower value. B-score at 10 µM. actives 0.84% (n = 340,000). AID 602410;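 active means B-score under library mean minus 4 SD, starting fluorescence ratio at most library mean plus 5 SD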;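 further: more negative B-score means stronger inhibition of thallium flux through KCNK3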
KCNK9 inh conf – confirmation of human KCNK9 potassium channel inhibitors. HEK293 KCNK9 cells, FluxOR thallium flux fluorescence. actives 43% (n = 4,900). shares compounds with KCNK9 inh. inhibition, % at 10 µM;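 active means thallium signal inhibited by more than 5 SD of the compound-free buffer control wells, on both duplicate plates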
Kir2-1 spec – selectivity of KCNK9 modulators against mouse Kir2.1; shares compounds with KCNK9 inh; Kir2.1 cells, FluxOR thallium flux fluorescence; inhibition, % at 10 µM; actives 4% (n = 4,900);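 active means thallium signal drop more than 5 SD beyond the mean of the no-compound control wells, seen in both duplicate plates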;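 further: signal is fluorescence rise after thallium addition divided by baseline fluorescence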
KCNK9 uninduced – non-induced cell nonspecific activity of KCNK9 modulators | shares compounds with KCNK9 inh | non-induced KCNK9-HEK293, FluxOR thallium flux | inhibition, % at 10 µM | actives 40% (n = 4,900) | AID 492997;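 active means thallium signal drop beyond 5 SD of the untreated control mean, on both duplicate plates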
Each line names hits and unclear results; the compound was inactive in the other large screens (follow-up assays come after a bar, where shown). An excerpt weighted towards active compounds, which were near 3.7% of everything screened.

COc1cccc(CN(C)C(=O)CNC(=O)c2sc3ccccc3c2Cl)c1OC	none | KCNK9 inh conf inactive | Kir2-1 spec inactive | KCNK9 uninduced inactive
CC(C)(C)n1nnnc1C(c1ccc(C(F)(F)F)cc1)N(Cc1ccccc1)Cc1ccco1 (configuration not stated)	KCNK9 inh -10.7, KCNQ1 block 6 | KCNK9 inh conf 52.0% | Kir2-1 spec inactive | KCNK9 uninduced 33.0%
COc1ccc([C@@H]2CC=C(C(=O)O)[C@H](c3ccccc3F)N2S(=O)(=O)c2ccccc2C)cc1	none (no result: KCNK9 inh, KCNQ1 block, Kir21 block, KCNQ1 pot, hERG protect)
Cc1ccc(OCC(=O)NNC(=O)C2CSC3(C)CCC(=O)N23)cc1C (configuration not stated)	none (no result: KCNK9 inh, KCNQ1 block, Kir21 block, KCNQ1 pot, hERG protect)
COc1ccc(CN(C)Cc2cc(=O)oc3cc(C)c(C(C)C)cc23)cc1OC	none
COc1ccc(NC(=O)C2CCCN(S(=O)(=O)c3ccc(Cl)cc3)C2)cc1OC (configuration not stated)	none
S=C(NC1CCCC1)N1CCN(C/C=C/c2ccccc2)CC1	none
CCC1(C)N=C(N)Nc2nc3cc(C)c(C)cc3n21 (configuration not stated)	none
CCC(C(=O)Nc1ccccc1)c1ccccc1 (configuration not stated)	none
Cc1nn(CC(=O)N(C)C)c(C)c1S(=O)(=O)N1CCOCC1	none (no result: KCNK9 inh, KCNQ1 block, Kir21 block, KCNQ1 pot, hERG protect)
CCc1ccc(CN(C)C(=O)CCc2nc3ccccc3n(-c3ccc(OC)cc3)c2=O)cc1	none | KCNK9 inh conf inactive | Kir2-1 spec inactive | KCNK9 uninduced 25.0%
CC1=NN(c2ccccc2)C(=O)/C1=C\C=C1\N(C)c2ccccc2C1(C)C	KCNK9 inh -9.13 | KCNK9 inh conf inactive | Kir2-1 spec inactive | KCNK9 uninduced inactive
COc1cccc(CNC(=O)CCS(=O)(=O)c2cccc3nsnc23)c1	none
Cc1ccc(Cl)cc1N1CCN(C(=O)CNC(=O)c2ccc(Br)o2)CC1	none (no result: KCNK9 inh, KCNQ1 block, Kir21 block, KCNQ1 pot, hERG protect)
O=C(N/N=C/c1ccncc1)c1cccs1	none
Cc1ccccc1CN1CCN(S(=O)(=O)c2cccc3nsnc23)CC1	none | KCNK9 inh conf inactive | Kir2-1 spec inactive | KCNK9 uninduced inactive
Fc1ccccc1COc1ccc(-c2nnn(Cc3ccccc3F)n2)cc1	none | KCNK9 inh conf inactive | Kir2-1 spec inactive | KCNK9 uninduced inactive
CCN(CCCn1c(SCC#N)nc2ccccc2c1=O)c1ccccc1	KCNK9 inh -11, KCNK3 inh -9.3 | KCNK9 inh conf 44% | Kir2-1 spec inactive | KCNK9 uninduced 28%
NS(=O)(=O)c1ccc(CCNc2ccccc2[N+](=O)[O-])cc1	none
COc1cc(C2Nc3cc(C)c(C)cc3NC3=C2C(=O)CC(C)(C)C3)ccc1OC(C)=O (configuration not stated)	none
CSc1ccc(CN(C)CC(=O)NC(=O)NC(C)(C)C)cc1	none | KCNK9 inh conf inactive | Kir2-1 spec inactive | KCNK9 uninduced inactive
Cc1ccc(CN2CCCN(Cc3ccc(F)cc3Cl)S2(=O)=O)cc1	none
CCOC(=O)N1CCC(n2c(SCC(=O)NCCC3=CCCCC3)nc3ccccc3c2=O)CC1	none | KCNK9 inh conf inactive | Kir2-1 spec inactive | KCNK9 uninduced inactive
CCCCn1c(N)c(N(CC(C)C)C(=O)c2ccc(-c3ccc(C(C)=O)cc3)o2)c(=O)[nH]c1=O	none
CCCN1C(=O)/C(=C\c2ccncc2)SC1=Nc1ccccc1	none | KCNK9 inh conf inactive | Kir2-1 spec inactive | KCNK9 uninduced inactive
COc1ccc(Cc2nnc(NC(=O)c3ccccc3C)s2)cc1	none
CC1CC(C)CN(S(=O)(=O)c2ccc3c(c2)CC(C)N3C(=O)C2CCC2)C1 (configuration not stated)	none | KCNK9 inh conf inactive | Kir2-1 spec inactive | KCNK9 uninduced inactive
